Assay results: ChEMBL document CHEMBL1149490, “SAR of biphenyl carboxamide ligands of the human melanin-concentrating hormone receptor 1 (MCH R1): discovery of antagonist SB-568849” (Bioorg Med Chem Lett, 2006)
≈ marks a conversion by molar mass, not a printed value. Calls of active or inactive are those of the source. The calls are words filed in the database; no cut-off is given here.

What was measured:
[1] = target: T1, Melanin-concentrating hormone receptor 1 (Homo sapiens, UniProt Q99705); assay: Displacement of radiolabeled iodo-MCH from human MCHR1 expressed in HEK293 cells; type: cell-based
T1 sequence (Q99705 whole entry): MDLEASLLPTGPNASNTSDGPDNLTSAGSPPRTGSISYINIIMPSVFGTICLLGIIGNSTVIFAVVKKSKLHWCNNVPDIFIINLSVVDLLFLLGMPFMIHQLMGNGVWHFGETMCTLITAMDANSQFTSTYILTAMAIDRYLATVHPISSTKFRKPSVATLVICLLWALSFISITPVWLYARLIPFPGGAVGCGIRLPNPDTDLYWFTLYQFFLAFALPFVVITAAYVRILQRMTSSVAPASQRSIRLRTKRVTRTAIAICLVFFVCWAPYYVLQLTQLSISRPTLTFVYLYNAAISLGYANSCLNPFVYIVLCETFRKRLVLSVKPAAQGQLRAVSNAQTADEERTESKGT

[2] = target: T1, Melanin-concentrating hormone receptor 1; assay: Antagonist activity at human MCHR1 expressed in HEK293 cells assessed as inhibition of MCH-stimulated calcium mobilization; type: functional, cell-based
Method in brief: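 Stably transfected HEK293 cells re-seeded on poly-D-lysine and grown 24 h, loaded with fluorescent indicator in assay buffer plus probenecid, washed, then exposed to compound for 30 min. FLIPR readings taken before and after an EC80 concentration of MCH. Apparent pKb fitted to the MCH response with a 4-parameter logistic equation.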

[3] = target: T2, 5-hydroxytryptamine receptor 2C (Homo sapiens, UniProt P28335); assay: Binding affinity to 5HT2C receptor
T2 sequence (P28335 whole entry): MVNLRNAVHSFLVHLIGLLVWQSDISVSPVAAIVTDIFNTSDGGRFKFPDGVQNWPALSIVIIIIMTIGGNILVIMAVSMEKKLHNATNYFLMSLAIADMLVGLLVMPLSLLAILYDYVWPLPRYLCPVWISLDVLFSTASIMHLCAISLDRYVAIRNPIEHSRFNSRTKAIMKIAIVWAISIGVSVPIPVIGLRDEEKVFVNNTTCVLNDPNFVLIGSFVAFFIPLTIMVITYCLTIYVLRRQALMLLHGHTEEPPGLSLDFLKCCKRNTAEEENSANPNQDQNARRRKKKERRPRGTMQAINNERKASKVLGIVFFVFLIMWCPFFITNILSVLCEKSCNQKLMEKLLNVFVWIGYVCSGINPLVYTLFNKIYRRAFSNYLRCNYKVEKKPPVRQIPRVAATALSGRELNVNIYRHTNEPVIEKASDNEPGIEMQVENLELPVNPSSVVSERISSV

Liver microsomes = assay: Intrinsic clearance in rat liver microsome; type: ADME
Method in brief: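 Rat liver microsomes at 0.5 mg/mL protein, starting compound 0.5 µM. Compound loss followed as a concentration-time profile. First-order rate constant K taken from the profile; CLi = K·V, scaled and given in mL/min/g liver.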

[4] = Clearance in rat at 0.3 mg/kg/hr, iv; type: ADME, organism-based; parameters: route intravenous; settings: in vivo
Method in brief: (§1)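 Rats given compound dissolved in 2% (v/v) DMSO in 5% (w/v) aqueous dextrose by constant iv infusion over 12 h, target 0.3 mg free base/kg/h, for steady-state brain:blood measurement. Blood clearance is the initial elimination rate from blood per unit body mass after this iv dosing.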

[5] = Solubility of the compound; type: physicochemical
[6] = Ratio of drug level in brain against blood in rat 0.3 mg/kg/hr, iv; type: ADME, organism-based; parameters: route intravenous; settings: read-out: BBR; method in brief: as §1
[7] = Solubility in artificial cerebrospinal fluid; type: physicochemical
[8] = Solubility in water; type: physicochemical
[9] = AUC in Sprague-Dawley rat; type: ADME, organism-based; settings: plasma
Method in brief: (§2)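 Cannulated Sprague-Dawley rats (n ≥ 3), crossover over two study days: iv infusion of buffered compound at 10 mL/kg/h, target 1.0 mg pfb/kg, blood sampled up to 24 h. After ≥2 days recovery, oral gavage of a suspension in aq methylcellulose (1.5 mg pfb/mL, 2 mL/kg), target 3 mg pfb/kg, blood sampled pre-dose and up to 27 h.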

[10] = Oral bioavailability in Sprague-Dawley rat; type: ADME, organism-based; settings: in vivo; method in brief: as §2
[11] = target: Melanin-concentrating hormone receptor (Homo sapiens) (UniProt Q969V1+Q99705); assay: Antagonizing effect on MCH-stimulated CRF release in rat hypothalamus; type: functional, tissue-based; settings: target entry is the homologue from another species
Melanin-concentrating hormone receptor (Homo sapiens), sequence (Q969V1 whole entry, looked up): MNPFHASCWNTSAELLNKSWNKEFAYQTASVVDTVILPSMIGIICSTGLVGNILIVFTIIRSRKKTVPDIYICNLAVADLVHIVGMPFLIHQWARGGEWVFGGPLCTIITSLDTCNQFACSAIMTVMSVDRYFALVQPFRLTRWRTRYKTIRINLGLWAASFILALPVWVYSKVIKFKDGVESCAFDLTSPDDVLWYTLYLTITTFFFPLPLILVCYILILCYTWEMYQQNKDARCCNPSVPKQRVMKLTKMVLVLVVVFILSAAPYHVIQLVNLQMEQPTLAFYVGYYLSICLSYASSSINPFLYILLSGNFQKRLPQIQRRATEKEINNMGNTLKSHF
Melanin-concentrating hormone receptor (Homo sapiens), sequence (Q99705 whole entry, looked up): as the sequence (Q99705 whole entry) above

Structure (SMILES) | Ki [1] [nM] | further results
COc1cc(NC(=O)c2cccc(C(=O)c3ccccc3)c2)ccc1OCCN(C(C)C)C(C)C | > 10000 | –
COc1cc(NC(=O)c2cccc(Cc3ccccc3)c2)ccc1OCCN(C(C)C)C(C)C | 158 | –
CCN(CC)CCOc1ccc(N(C)C(=O)c2ccc(-c3ccccc3)cc2)cc1OC | 20 | CL (Liver microsomes): 5 mL/min/g; clearance [4]: 51 mL/min/kg; Kp [6]: 0.1
COc1cc(NC(=O)c2ccc(Br)cc2)ccc1OCCN(C(C)C)C(C)C | > 6310 | –
COc1cc(NC(=O)c2ccc(-c3ccccc3)c(C)c2)ccc1OCCN(C(C)C)C(C)C | 158 | –
COc1cc(NC(=O)c2ccc(-c3ccccc3)cc2C)ccc1OCCN(C(C)C)C(C)C | 126 | –
COc1cc(N(C)C(=O)c2ccc(-c3ccccc3)cc2)ccc1OCCN(C(C)C)C(C)C | 15.8 | solubility [7]: > 500 µg/mL; CL (Liver microsomes): 19 mL/min/g; solubility [8]: > 500 µg/mL
Cc1cc(NC(=O)c2ccc(-c3ccccc3)cc2)ccc1OCCN(C(C)C)C(C)C | 63.1 | –
COc1cc(NC(=O)c2ccc(-c3ccccc3C)cc2)ccc1OCCN(C(C)C)C(C)C | 39.8 | –
COc1cc(NC(=O)c2ccc(-c3cccc(C(F)(F)F)c3)cc2)ccc1OCCN(C(C)C)C(C)C | 251 | –
COc1cc(NC(=O)c2ccc(C(C)(C)C)cc2)ccc1OCCN(C(C)C)C(C)C | > 10000 | –
COc1cc(N(C)C(=O)c2ccc(-c3ccccc3)cc2)ccc1OCCN1CCCC1 | 20 | CL (Liver microsomes): 2 mL/min/g; clearance [4]: 57 mL/min/kg; Kp [6]: 0.1
COc1cc(NC(=O)c2ccc(-c3ccc(C(F)(F)F)cc3)cc2)ccc1OCCN(C(C)C)C(C)C | 79.4 | –
CCN(CC)CCOc1ccc(NC(=O)c2ccc(-c3ccccc3)cc2)cc1C(C)O (stereo not given) | 251 | –
COc1cc(NC(=O)c2ccc(-c3ccccc3)cc2)ccc1OCCN(C)C | 50.1 | –
COc1cc(NC(=O)c2ccc(-c3ccccc3)cc2)ccc1OCCN1CCCCC1 | 39.8 | –
CCN(CC)CCOc1ccc(N(C)C(=O)c2ccc(-c3ccc(C(F)(F)F)cc3)cc2)cc1OC | 20 | CL (Liver microsomes): 4 mL/min/g; AUC [9]: 2.37 µM·h; bioavailability [10]: 30%; Activity [11]: Active; clearance [4]: 16 mL/min/kg; Kp [6]: 1
COc1cc(NS(=O)(=O)c2ccc(-c3ccccc3)cc2)ccc1OCCN1CCCC1 | > 10000 | –
COc1cc(NC(=O)c2ccc(-c3ccccc3)cc2)ccc1OCCN1CCCC1 | 31.6 | CL (Liver microsomes): 2 mL/min/g

Further lines, with some results ahead:

Ki [1] [nM] | Structure (SMILES) | further results
> 10000 | COc1cc(N(C)S(=O)(=O)c2ccc(-c3ccccc3)cc2)ccc1OCCN(C(C)C)C(C)C | –
398 | CC(C)N(CCOc1ccc(NC(=O)c2ccc(-c3ccccc3)cc2)cc1F)C(C)C | –
63.1 | CC(C)N(CCOc1ccc(NC(=O)c2ccc(-c3ccccc3)cc2)cc1)C(C)C | –
100 | COc1cc(N(C)C(=O)c2ccc(C3CCCCC3)cc2)ccc1OCCN(C(C)C)C(C)C | –
31.6 | COc1cc(NC(=O)c2ccc(-c3ccccc3)cc2)ccc1OCCN(C(C)C)C(C)C | pKb [2]: 7.5; Ki [3]: 158 nM; CL (Liver microsomes): 9 mL/min/g; clearance [4]: 67 mL/min/kg; solubility [5]: 4 µg/mL (≈ 8.96 µM); Kp [6]: 2.7
251 | CCN(CC)CCOc1ccc(N(CC)C(=O)c2ccc(-c3ccccc3)cc2)cc1OC | –
5010 | COc1cc(NC(=O)c2cccc(-c3ccccc3)c2)ccc1OCCN(C(C)C)C(C)C | –
25.1 | Cc1cc(OCCN(C(C)C)C(C)C)ccc1NC(=O)c1ccc(-c2ccccc2)cc1 | –
25.1 | COc1cc(NC(=O)c2ccc(C3CCCCC3)cc2)ccc1OCCN(C(C)C)C(C)C | –
398 | COc1cc(N(C)C(=O)c2cccc(Oc3ccccc3)c2)ccc1OCCN(C(C)C)C(C)C | –
31.6 | CCN(CC)CCOc1ccc(NC(=O)c2ccc(-c3ccccc3)cc2)cc1OC | CL (Liver microsomes): 4 mL/min/g
31.6 | CCN(CC)CCOc1ccc(NC(=O)c2ccc(-c3ccccc3)cc2)cc1C(C)=O | –
> 10000 | COc1cc(NC(=O)c2ccccc2)ccc1OCCN(C(C)C)C(C)C | –
79.4 | COc1cc(NC(=O)c2cccc(Oc3ccccc3)c2)ccc1OCCN(C(C)C)C(C)C | –
50.1 | CCc1cc(NC(=O)c2ccc(-c3ccccc3)cc2)ccc1OCCN(CC)CC | –
50.1 | COc1cc(NC(=O)c2ccc(-c3ccccc3)cc2)ccc1OCCN(C)Cc1ccccc1 | –
200 | COc1cc(NC(=O)c2ccc(Oc3ccccc3)cc2)ccc1OCCN(C(C)C)C(C)C | –
79.4 | COc1cc(N(C)C(=O)c2ccc(Cc3ccccc3)cc2)ccc1OCCN(C(C)C)C(C)C | –
